Assay: Toxicity liver stage against HepG2, at 10uM
Type: cell-based
Parameters: test concentration 10 uM, cell line HepG2-A16-CD81EGFP
Settings: human, HepG2-A16-CD81EGFP cells; read-out: INHIBITION
In short: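 Uninfected HepG2-A16-CD81EGFP cells, 3 × 10^3 per well, 1536-well, plated on prespotted compound at 10 μM final, parasite-free screening media added to match infected plates; puromycin 10 μM positive, DMSO 0.5% negative; run in parallel with 48 h PbLuc assay at 37 °C, 5% CO2; viability by CellTiter-Glo luminescence, normalized to controls.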

SMILES | cytotoxicity at 10 µM [%]
F[C@@H]1CN(Cc2nccs2)C[C@@H]1OCc1nc2cnccc2[nH]1 | 4.15
O=C(NC1CCCCC1)c1cc(Br)cnc1N1CCCCC1 | 2.22
Cn1nc(-c2ccccc2)c(Br)c1C(=O)O | -48.3
Cc1n[nH]c2c1C(c1cccnc1)SCC(=O)N2 (centres undefined) | -7.46
COc1ccc(N2CCN(C(=O)COc3nccc(C)n3)CC2)cc1 | -6.16
COC(CNC(=O)C1CCN(S(C)(=O)=O)CC1)c1ccc(C)s1 (centres undefined) | -0.0506
CCS(=O)(=O)N1CCC2(CCN(CC(=O)N(C)C)C2=O)CC1 | 5.68
O=C(c1ccnnc1)N1C[C@@H](OCc2cccnc2)[C@H]2OCCC[C@H]21 | 5.03
Cc1nn(C)c(=O)c2nn(-c3cccc(Cl)c3)c(C)c12 | 3.79
CC1(C)OCC(CNC(=O)c2cnn(-c3cc(Cl)ccc3Cl)c2N)O1 (centres undefined) | 2.84
CC(C)N1CCc2c(C#N)c(NCc3ccco3)n3cnnc3c2C1 | -2.02
Cc1nc2[nH]cnc(NCCN3CCOCC3)c-2n1 | 3.22
Cc1cn([C@@H]2CC3(CCNCC3)OC[C@@]2(C)O)c(=O)[nH]c1=O | -5.6
O=C1CCOC[C@]2(CN(Cc3ccccc3)C[C@H]2c2ccccc2)N1 | -14.1
Cc1noc(C)c1-c1nc(C2CCCN(C(=O)CN)C2)ccc1CO (centres undefined) | -3.11
CCn1cc(S(=O)(=O)N2CCC(C3CCCCN(C)C3=O)CC2)c(C)n1 (centres undefined) | 6.58
CN([C@@H]1CC[C@@H](N2CCCC2)[C@@H]1O)S(=O)(=O)c1ccccc1 | -4.29
Cc1cc(C)nc(C2CCN(c3ccncn3)C2)n1 (centres undefined) | -0.419
OC1(Cn2ccc3ccncc32)CCN(Cc2ccccn2)CC1 | 2.42
CN1CCN(C(=O)CCC(=O)c2cccs2)Cc2ccccc21 | -57.8
COc1cc(Br)c(S(=O)(=O)NC(=O)C(C)OC)cc1OC (centres undefined) | -22.9
Cc1ccccc1CN1CCCN(S(=O)(=O)N(C)C2CCCCC2)CC1 | 11.5

SMILES | cytotoxicity at 10 µM [%]
Cc1csc(CCNC(=O)N2CCC(C(N)=O)CC2)n1 | -2.71
Cc1cccc(CCC(=O)Nc2ccnn2C2CCS(=O)(=O)C2)c1 (centres undefined) | 0.499
O=C(NCCNc1ccccn1)NC1CCOC2(CCCCC2)C1 (centres undefined) | -8.8
NC(=O)C1CN(c2ccc3cc(Br)ccc3n2)CCO1 (centres undefined) | 4.94
CC1CCCN(C(=O)c2ccc(N(C)Cc3cnn(C)c3)nc2)C1 (centres undefined) | 2.22
Cc1c(Br)cccc1S(=O)(=O)NCc1ccnn1C | 43
CCOc1ncccc1CNC(=O)CN1CCCCCC1=O | 2.92
CC(C)Cc1noc(CN2CCCN(C(=O)c3ccccc3Cl)CC2)n1 | -5.95
CCc1csc(C2CCCN(C(=O)c3ccc(OC)nc3)C2)n1 (centres undefined) | 4.65
CC(NC(=O)Cc1ccon1)c1ccc(OCC2CC2)c(F)c1 (centres undefined) | 5.47
O=C(NCCc1nnc2n1CCC2)NCC1(c2ccccc2)CC1 | -7.35
CC(C)c1ncncc1C(=O)NCCN1CCCCC1C (centres undefined) | -6.06
CSCC(CCO)NC(=O)Nc1ccc(C)cc1Br (centres undefined) | -11.8
CNc1cc(N2CCCC2CNCc2cccs2)ncn1 (centres undefined) | -12.3
CN(C)S(=O)(=O)c1ccc2c(c1)N(Cc1nccn1C)CC2 | -3.42
COc1ccccc1-c1cc(NC(=O)CCC2CCCO2)[nH]n1 (centres undefined) | -0.394
CCn1nc2c(cc1=O)CN(Cc1ccc(-n3cccn3)cc1)CC2 | -134
CC(=O)N1CCN(C(=O)CNc2cccc(OC(F)F)c2C)CC1 | -11.4
Cc1cc(C)n(-c2ccc(C(C)NS(N)(=O)=O)cc2)n1 (centres undefined) | -7.76
Cc1ccc(C)c(CS(=O)(=O)CC(=O)Nc2ccc(F)cc2F)c1 | 3.28
O=C1CCN(C(=O)CCc2cc(Br)cs2)CCN1 | -2.1
CCN(Cc1csc(CS(C)(=O)=O)n1)c1cccc(CO)c1 | -10

SMILES | cytotoxicity at 10 µM [%]
COc1cc(OC)c(CNC(=O)NCC(=O)N(C)C)c(OC)c1 | 3.27
CCOC(C)c1noc(CN(C)C(=O)C2C(C)(C)C2(C)C)n1 (centres undefined) | 9.5
CC(C)COC(C)C(=O)NCCNC(=O)C(C)C (centres undefined) | -15.2
CC(Cn1cccn1)NCc1nc(-c2ccc3c(c2)OCO3)no1 (centres undefined) | -12.4
O=C(Nc1ncn(Cc2cccc(Br)c2)n1)C1CCC1 | 11.4
CN(C)Cc1cnc2n1CCN(C(=O)C1CC=CC1)CC2 | -81.3
Cc1ccc2c(c1)C1(CCN(C(N)=O)CC1)CN2C(=O)N(C)C | -79.1
COCCNC(=O)c1cc2c(c3ccccc3n2C)n1C(=O)N(C)C | -72.6
Cc1cc(C(=O)N2CCn3c(COCC4CCCC4)cnc3C2C)on1 (centres undefined) | 3.18
Cc1cc(C(=O)N2CC[C@@H]3CN(S(C)(=O)=O)CCO[C@@H]3C2)c(C)o1 | 3.52
CS(=O)(=O)N1CCC2(CC1)CC(CC(=O)NC1CC1)c1ccccc12 (centres undefined) | -0.105
CCN(Cc1nc(COC)no1)Cc1ccccc1OCC(=O)O | -51.6
NC(=O)c1cnc2n1CCN(C(=O)c1cccc(Cn3cccn3)c1)C2 | 4.35
OC1(CN2CCC(Oc3cccc(C(F)(F)F)c3)CC2)CNCCOC1 (centres undefined) | -5.43
Cc1ccnc(CC(C)N(C)c2cc(C3CCNCC3)nc(C)n2)c1 (centres undefined) | -46.2
CN(Cc1ccc(-n2cccn2)cc1)Cc1cnc(N(C)C)nc1 | -1.28
Cc1cc(C(=O)N2CCC(n3nc(C)cc3C)C2)c2ccc(F)cc2n1 (centres undefined) | -5.08
O=C1CCC2(CCCN(C(=O)c3ccoc3)C2)CN1Cc1ccncc1 (centres undefined) | 3.06
CCc1nc(C)sc1CN1CCc2[nH]nc(-c3ccc(F)c(F)c3)c2C1 | 5.57
COc1ccccc1N1CCN(Cc2ncc(C)c(OC)c2C)CC1=O | 6.18
C=Cc1ccc(C(=O)N2CCCC(Nc3ccc(F)c(F)c3)C2)cc1 (centres undefined) | -9.03
CSc1ccccc1C(=O)N(C)Cc1nncn1C(C)C | 3.92

SMILES | cytotoxicity at 10 µM [%]
O=C(CCc1ccco1)N1CCC(Oc2ccccc2)(C(=O)O)CC1 | 1.46
Cn1ccc2c(-c3ccc(NCCO)nn3)ccnc21 | -5.56
Cc1nc2ccccc2n1Cc1cc(C(=O)N(C)C2CCOCC2)no1 | 25.7
CCN(CC)CCn1ccnc1-c1[nH]cnc1C | -8.88
N[C@@H]1c2ccccc2C2(CCN(C(=O)c3ccc(Cl)cn3)CC2)[C@H]1O | -2.21
CC(C)NS(=O)(=O)c1cc(C(=O)O)cc(-c2ccccc2CN(C)C)c1 | 6.41
Cc1cc2cc(C(=O)N[C@@H]3CC[C@@H](N4CCOCC4)[C@@H]3O)ccc2o1 | -1.85
O=C1NCC2(CCCN(Cc3ccccc3F)C2)Oc2ccccc21 (centres undefined) | 6.12
CNC(=O)COc1cccc(CNC(=O)c2c(C)noc2C(C)C)c1 | -2.8
O=C(Cc1cccc(F)c1)NCCNc1ncccn1 | -6.71
Cc1nc(C)n(CC2CN(Cc3cccc4ccccc34)CCO2)n1 (centres undefined) | -2.64
Cc1noc(C)c1CCC(=O)N1CCCC(n2cccn2)C1 (centres undefined) | -7.81
CN(Cc1ccccn1)C(=O)c1nc(S(C)(=O)=O)n2ccccc12 | -8.01
CCn1ccnc1CN1CCN(C(C)C(=O)NC2CCCC2)CC1 (centres undefined) | -4.86
CCNc1cc2c(nn1)CCN(C(=O)c1cccc(CSC)c1)C2 | -12.7
CN(Cc1noc(C2CC2)n1)C1CCN(CCn2cc(C#N)cn2)C1 (centres undefined) | -9.1
Cc1nn(C)c(Cl)c1C1CCCN1C(=O)c1cccn1C (centres undefined) | -5.53
CC(=O)Nc1nc(C(=O)N2CCCC2Cn2cccn2)cs1 (centres undefined) | -5.42
Cc1cccc(C(=O)N(C)C2CCN(c3ccccn3)CC2)c1C | 1.84
Cc1noc(CN2CCN(C(=O)c3ccccn3)CC2)n1 | 1.35
CCOCCCn1c(NC(=O)c2ccc(C)nc2)nc2ccccc21 | -6.95
Cc1nn(C)c(C)c1C1COCCN1C(=O)c1ccccc1 (centres undefined) | -10.2

SMILES | cytotoxicity at 10 µM [%]
CCc1ncc2c(n1)CN(Cc1nc(-c3ccsc3)oc1C)CC2 | -8.6
O=C(Nc1cccc(CNCc2cccs2)c1)C1CCCC1 | -4.59
Cn1ccnc1CN1CCN(c2ccc(C#N)cn2)CC1 | -4.2
CCCOc1cccc(CNC(=O)CN2CCN(C)CC2C)c1 (centres undefined) | -7.57
Cn1cnc(S(=O)(=O)NCCN2CCCCCC2=O)c1Cl | -14.2
CC(C)C(C(=O)N1CCC(N(C)c2cccnn2)CC1)n1cncn1 (centres undefined) | -7.44
CN(CC(=O)N(C)C1CCCCC1)C1CCc2ccccc21 (centres undefined) | -7.44
CCN1CCC(CNC(=O)C2(c3cccc(C)c3)CC2)C1 (centres undefined) | 1.42
Cc1cnn(C2CCCN(C(=O)C3=NN(C)C(=O)CC3)C2)c1 (centres undefined) | -3.71
O=C(c1cccc2cccnc12)N1CCCN(c2cccnn2)CC1 | -3.2
Cc1ccc(CN(Cc2ccccn2)C2CC(C)(C)NC(C)(C)C2)s1 | 2.7
O=C(NCc1ccco1)[C@@H]1CCO[C@@H]2CCN(c3ncccn3)C[C@@H]21 | -68.3
CC(C)CNC(=O)[C@H]1CCS(=O)(=O)[C@@H]2CN(Cc3cccc(Cl)c3)C[C@H]12 | -7.06
c1ncn(Cc2cnc3n2CCN(Cc2ccsc2)CC3)n1 | 6.2
CNC(=O)[C@H]1C[C@@H]2CN(C(=O)c3ccccn3)C[C@@H]2N1S(C)(=O)=O | -1.37
Cc1ccsc1CN1CC[C@H]2OCC[C@@]2(C(=O)N2CCCO2)C1 | -4
O=S(=O)(C1CC1)N1CCO[C@H]2[C@@H](Oc3cccnc3)CC[C@@H]21 | -5.96
CCO[C@@H]1CCN(C(=O)c2ccc[nH]2)[C@@H]1Cc1cccnc1 | -80.2
O=C1CCC2(CCCN(Cc3nccs3)C2)N1CC1CC1 (centres undefined) | -68.4
Cc1nc(CN2CCO[C@@H]3CN(Cc4cccs4)C[C@@H]3C2)cs1 | 6.11
O=C1COC2(CCN(CC3CC3)CC2)CN1c1ccccc1 | -14.6

Source: ChEMBL document CHEMBL4513216, “Probing the Open Global Health Chemical Diversity Library for Multistage-Active Starting Points for Next-Generation Antimalarials” (ACS Infect Dis, 2020)
